Bioassay records deposited in PubChem BioAssay by The Scripps Research Institute Molecular Screening Center.
Most compounds without a hit are left out; they make up all but 4.6% or so of the library.
OX1R antag-1 – human HCRTR1 antagonism; O43613; CHO/OX1R cells, Fluo-8 calcium fluorescence, orexin A; inhibition, % at 5 µM; hit rate 0.43% among 330,000;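 active = inhibition above its plate's threshold, mean inhibition of all tested compounds on the plate plus 3 SD, cut at about 37% in these data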;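 also: 0% = orexin A challenge wells and 100% = SB-334867-A antagonist wells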
Target sequence (O43613 whole entry, looked up): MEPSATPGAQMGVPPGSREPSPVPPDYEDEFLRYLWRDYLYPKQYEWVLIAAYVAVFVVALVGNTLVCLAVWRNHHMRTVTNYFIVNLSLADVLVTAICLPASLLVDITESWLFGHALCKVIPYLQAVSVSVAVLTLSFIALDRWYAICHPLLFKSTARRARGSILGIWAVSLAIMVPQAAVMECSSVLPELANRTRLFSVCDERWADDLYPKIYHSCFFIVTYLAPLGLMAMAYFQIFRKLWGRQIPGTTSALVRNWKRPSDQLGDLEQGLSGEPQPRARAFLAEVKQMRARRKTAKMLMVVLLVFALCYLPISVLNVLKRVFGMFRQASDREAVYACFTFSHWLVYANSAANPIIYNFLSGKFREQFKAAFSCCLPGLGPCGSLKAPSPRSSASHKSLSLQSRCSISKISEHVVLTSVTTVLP
OX1R antag-2 – blocks the human orexin 1 receptor; O43613; OX1R-expressing cells, FRET antagonist read-out; inhibition, % at 6.6 µM; hit rate 1.8% among 330,000; AID 485270; in the data active = inhibition mostly above about 38%, no sharp cut-off; inactive = mostly below about 40%;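 also: 0% = agonist challenge alone and 100% = reference antagonist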
CHO parental Ca – signal in parental CHO cells, OX1R antagonist counter-screen | parental CHO-K1, ATP-induced calcium, Fluo-8 fluorescence | inhibition, % at 5.6 µM | hit rate 0.63% among 330,000 | AID 463079;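 active = inhibition above that plate's mean sample inhibition plus 3 SD, cut at about 26% in these data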;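 also: 0% = ATP-challenged DMSO wells and 100% = DMSO wells without ATP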
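Measured by: calcium-sensitive Fluo-8 fluorescence / Test system: CHO parental line / Controls: ATP-challenged DMSO wells low, unchallenged DMSO wells high / Measure: % inhibition / Compound: single nominal dose of 5.6 µM per compound / Replicates: single well per compound, no replicates / Reagent: ATP as calcium-mobilizing challenge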
TAAR1 agonist – agonists of human TAAR1 | CHO RD-HGA16 TAAR1, Fluo-8 calcium fluorescence; vehicle wells 0%, saturating PEA agonist 100% | activation, % at 3 µM | hit rate 0.99% among 360,000;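 active = activation above the mean activation of all test compounds in the run plus 3 SD, cut at about 38% in these data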
Target sequence (Q96RJ0 whole entry, looked up): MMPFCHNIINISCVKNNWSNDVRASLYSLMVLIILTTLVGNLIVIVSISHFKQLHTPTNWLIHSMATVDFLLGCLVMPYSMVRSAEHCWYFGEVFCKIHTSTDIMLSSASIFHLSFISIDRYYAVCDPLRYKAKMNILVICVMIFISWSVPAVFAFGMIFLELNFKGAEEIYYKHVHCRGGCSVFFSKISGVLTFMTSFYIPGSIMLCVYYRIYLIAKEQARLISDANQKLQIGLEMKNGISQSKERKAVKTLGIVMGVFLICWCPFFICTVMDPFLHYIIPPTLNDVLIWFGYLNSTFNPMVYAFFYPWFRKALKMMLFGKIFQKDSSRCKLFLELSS
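Test system: RD-HGA16 (CHO) cells co-expressing Gα16 and hTAAR1; dosing: one-point dosing at 3 µM (nominal); timing: 17-24 h seeding, 75 min 37 °C dye, 30 min RT; signal: kinetic Fluo-8 calcium fluorescence; read-out basis: % activation relative to PEA EC100 response; controls: DMSO and PEA EC100; replicates: n 1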
GPR7 antag – human neuropeptides B/W receptor 1 antagonism. P48145. GPR7-expressing cells, fluorescence antagonist assay. inhibition, % at 4.4 µM. hit rate 1.1% among 290,000. AID 1861; in the data active = inhibition above about 16%, passing the limit was not always enough;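 also: cells stimulated with the agonist NPW; 0% = agonist with vehicle and 100% = vehicle without agonist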
TAAR1 antag – human TAAR1 antagonism. Q96RJ0. CHO RD-HGA16 TAAR1, Fluo-8 calcium fluorescence, antagonist. inhibition, % at 3 µM. hit rate 1.5% among 360,000;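 active = inhibition above a per-plate cutoff, the mean inhibition of test compounds on that plate plus 3 SD, cut at about 49% in these data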;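 also: 0% = DMSO plus EC80 beta-PEA response and 100% = DMSO alone without agonist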
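Test system: hTAAR1-expressing CHO RD-HGA16 cells, Gα16-coupled; Probe or stimulus: EC80 β-phenethylamine stimulus; Compound dosing: single nominal final test compound concentration of 3 µM; Timing: 140 s kinetic read after compound, 140 s after agonist; Signal: Fluo-8 calcium-sensitive fluorescence; Measure: % inhibition of agonist calcium response; Controls: DMSO and EC80 PEA controls.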
TAAR1 ag confirm – human TAAR1 agonism, confirmed; shares compounds with TAAR1 agonist; CHO RD-HGA16 TAAR1, Fluo-8 calcium fluorescence; scaled: DMSO 0%, maximal phenethylamine 100%; activation, % at 3 µM; hit rate 82% among 2,400; AID 651783;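 active = activation above a cutoff set at the run's mean compound activation plus 3 SD, cut at about 39% in these data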
Ga16 ag counter – counter-screen for TAAR1 agonists: nonselective agonists in parental cells | hit rate 50% among 2,400 | activation, % at 3 µM | shares compounds with TAAR1 agonist | CHO-Ga16 parental, Fluo-8 calcium fluorescence; normalized to maximal ATP response, DMSO zero;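 active = activation above the run cutoff, the mean activation over all tested wells plus 3 SD, cut at about 12% in these data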;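 also: 0% = DMSO wells and 100% = maximal ATP response on the peak over basal ratio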
TAAR1 desens – counter-screen for human TAAR1 agonists: agonists that desensitize TAAR1; shares compounds with TAAR1 agonist; CHO RD-HGA16 hTAAR1, Fluo-8 calcium, beta-PEA response inhibition; inhibition, % at 3 µM; hit rate 46% among 2,400;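 active = inhibition above the run cutoff, the mean inhibition of all test compounds plus 3 SD, cut at about 49% in these data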;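 also: beta-PEA stimulus applied at its EC80; loss of beta-PEA calcium signal after compound pretreatment read as receptor desensitization; 0% = DMSO with beta-PEA at EC80 and 100% = DMSO alone without agonist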
Ga16 antag count – nonselective Ga16 antagonism, counter-screen. inhibition, % at 3 µM. CHO-Ga16 ATP-induced calcium, Fluo-8 fluorescence. hit rate 39% among 2,400. shares compounds with TAAR1 agonist. AID 651952;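 active = inhibition above the plate's mean compound inhibition plus 3 SD, computed per plate, cut at about 22% in these data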;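 also: 0% = EC80 ATP with DMSO and 100% = DMSO wells without ATP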
Active calls of the source: *; . = no result given.

SMILES	OX1R antag-1	OX1R antag-2	CHO parental Ca	TAAR1 agonist	GPR7 antag	TAAR1 antag	TAAR1 ag confirm	Ga16 ag counter	TAAR1 desens	Ga16 antag count
COc1ccccc1CCNC(=O)C(=O)NCC1OCCCN1S(=O)(=O)c1ccc(F)cc1C (stereo not given)	-2.0	47.3	-18.2	57.8*	-18.4	4.0	64.2*	3.8	20.5	12.1
Cc1ccsc1/C=N\Nc1cn[nH]c(=O)c1Cl	5.0	23.4	-4.9	73.5*	-11.1	54.0*	87.4*	-0.2	77.4*	1.9
CCOC(=O)c1c(NC(=O)CSc2c[nH]c3ccccc23)sc2c1CCCC2	-18.9	1.5	0.3	0.2	-2.4	0.6	.	.	.	.
Cc1ccc(S(=O)(=O)Cc2ccc(C(=O)N3CCN(c4cccc(C)c4C)CC3)o2)cc1	-32.5	8.3	-1.3	-1.6	6.3	-6.0	.	.	.	.
N=C(N)SCc1ccc(Cl)cc1Cl	6.7	3.5	-3.5	58.1*	3.6	31.8	86.8*	18.7*	60.3*	14.6
Nc1c(N2CCCCC2)c2ccccc2oc1=O	-14.3	17.1	-16.6	7.4	-9.4	13.9	.	.	.	.
Cc1ccc(S(=O)(=O)/N=C2/NC(=O)/C(=C/c3ccncc3)S2)cc1	-9.1	5.5	-9.6	-0.1	0.4	12.7	.	.	.	.
O=C(NCCc1ccccc1)c1ccc(=O)oc1	-7.5	24.9	0.3	61.3*	-1.4	7.9	66.8*	13.8*	11.9	3.8
CCCCCC(=O)NNC(=O)c1c(O)c2ccccc2n(CC)c1=O	-24.1	13.9	-18.8	48.2*	-12.9	7.9	18.5	24.1*	-3.1	0.0
Cc1cc(C)c2c(=O)n(CC(=O)Nc3cccc(F)c3)sc2n1	6.2	17.4	22.1	70.4*	-13.6	72.0*	95.2*	54.0*	88.0*	60.4*
O=C(NCCc1ccccc1)c1ccc(-c2ccccc2Cl)o1	-16.0	28.3	-13.4	51.0*	-10.2	20.7	16.3	18.8*	80.9*	14.8
O=C1CC(O)(C(F)(F)F)Oc2c1ccc1ccccc21 (stereo not given)	-4.3	34.9	5.9	76.2*	3.2	46.1	74.8*	69.9*	45.9	39.2*
O=C(COc1ccccc1[N+](=O)[O-])NNC(=O)Nc1cccc2ccccc12	-27.4	23.7	-21.9	8.7	14.5	-3.1	.	.	.	.
CC1(C)N=C(N)NC(Nc2ccccc2Cl)=N1	-7.6	10.5	-11.8	2.7	-0.1	2.2	.	.	.	.
Cc1ccccc1S(=O)(=O)N1CCCc2nc(-c3ccc(Br)cc3)ccc21	.	.	.	0.0	.	-32.6	.	.	.	.
CCC/C=C/c1ccc(CN2C(C)C(=O)N(Cc3cn(CCC4OCCCO4)nn3)CCS2(=O)=O)cc1 (stereo not given)	.	.	.	4.7	.	-21.3	.	.	.	.
O=C1C(Cl)=C(NC(=O)c2ccccc2)C(=O)C(Cl)=C1NC(=O)c1ccccc1	11.8	48.5*	5.4	53.0*	-33.7	69.5*	36.3	20.7*	55.0*	49.0*
C/C(=N\OCC(=O)OCC(=O)NC(=O)c1ccc(OC(F)F)cc1)c1ccc2c(c1)OCO2	-18.6	16.2	-13.6	-0.1	.	15.8	.	.	.	.
O=C(CSc1n[nH]c(-c2ccncc2)n1)Nc1ccc(Cl)c(Cl)c1	-20.5	18.4	2.3	101.6*	-11.3	39.0	66.5*	60.0*	40.4	22.3*
O=Cc1ccc(-n2cccn2)cc1	7.7	0.8	3.1	322.9*	-7.8	64.9*	-0.3	2.9	2.9	4.4
O=C(c1ccccc1Cl)N1CCN(C(=O)C2CCCO2)CC1 (stereo not given)	.	.	.	1.0	.	0.1	.	.	.	.
CCOC(=O)C1CCN(C(=O)c2ccc3c(c2)NC(=O)/C(=C/c2ccccc2)S3)CC1	-24.2	-1.8	-15.2	-1.8	12.8	13.6	.	.	.	.
O=c1[nH]ncc(N/N=C/c2ccccc2)c1Cl	-10.3	12.8	-3.1	64.0*	-4.5	78.2*	91.9*	2.4	92.8*	-3.0
Cc1cc(=O)[nH]c(SCC(=O)N2CCCC2)n1	-11.0	2.2	-1.4	2.2	.	-11.2	.	.	.	.
CCOC(=O)c1ccc(NC(=O)CN2C(=O)C(CC)SC(CC)C2=O)cc1 (stereo not given)	-19.4	10.8	-2.6	7.8	-14.2	5.2	.	.	.	.
SMILES	OX1R antag-1	OX1R antag-2	CHO parental Ca	TAAR1 agonist	GPR7 antag	TAAR1 antag	TAAR1 ag confirm	Ga16 ag counter	TAAR1 desens	Ga16 antag count
CC(=NCCc1ccccc1)C1=C(O)CSC1=O	-22.8	38.9	-11.7	93.0*	-9.9	74.7*	84.0*	-0.1	56.5*	5.8
O=C(/C=C/c1cccc(Cl)c1)NCCc1ccccc1	-27.6	15.3	-10.5	0.3	-0.8	-26.7	.	.	.	.
O=C(CSc1n[nH]c(-c2ccncc2)n1)Nc1ccc(Cl)cc1	-20.2	10.3	-11.5	25.6	1.5	14.9	.	.	.	.
O=C(COC(=O)c1cccc(N2C(=O)c3ccccc3C2=O)c1)Nc1ccccc1	-13.5	20.6	-20.8	3.8	-3.7	22.6	.	.	.	.
COc1cc(C(C)=O)ccc1OCC(O)CNCC(O)c1ccccc1 (stereo not given)	-27.2	-3.1	-17.7	91.0*	-0.2	35.8	97.9*	2.9	73.6*	0.2
Cc1ccccc1OCC(=O)NCCNC(=O)c1ccncc1	6.4	12.1	-7.8	-1.2	0.2	-11.7	.	.	.	.
CC(=O)NNC(=S)NC(=O)C(c1ccccc1)c1ccccc1	-18.0	13.0	-15.8	49.3*	-2.4	18.8	28.1	19.6*	26.7	24.6*
C=CC[C@]12CC=CC(=O)[C@@]1(O)O[C@H](c1ccc(OC)c(OC)c1)[C@H]2C	-9.3	24.8	1.0	3.2	.	-24.1	.	.	.	.
COc1ccc(NC(=O)N(Cc2cc3cc(C)ccc3[nH]c2=O)CC2CCCO2)cc1 (stereo not given)	-24.5	7.3	-19.5	-0.4	-15.4	-14.8	.	.	.	.
COc1ccccc1CCNC(=O)C(=O)NCC1OCCN1S(=O)(=O)c1ccccc1 (stereo not given)	-11.5	27.8	-5.4	47.4*	5.5	5.2	69.3*	0.8	34.2	4.6
O=C(Nc1cccc(N2C(=O)C=CC2=O)c1)c1cccs1	-4.7	22.0	-6.2	56.7*	.	21.9	27.4	18.9*	23.9	21.6*
CN(C)S(=O)(=O)c1cccc(CNCC2COc3ccccc3O2)c1 (stereo not given)	-14.7	-3.7	-14.3	58.8*	10.0	-13.2	88.4*	21.1*	33.8	2.5
